Laboratory results: paper PMC9633546 (Angewandte Chemie (International Ed. in English), 2022)
Values after ≈ are worked out from the molar mass of the structure shown.

What was measured:
in vitro = conditions: plasma
M. abscessus ATCC 19977 = assay: MIC assay in 96-well plate format, WT M. abscessus; type: cell-based, Mycobacterium abscessus subsp. abscessus; conditions: Mycobacteroides abscessus, ATCC19977, read-out: WT Mab MIC
Arr Mab = assay: LC-MS/HPLC in vitro validation of ADP-ribosylation; type: biochemical, M. abscessus; conditions: 40 minute incubation, 5 µM enzyme
In short: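 The enzyme was recombinant M. abscessus Arr, cloned, expressed and purified in-house. Enzymatic reactions were analysed by LC-MS, quantifying the remaining rifamycin and its ADP-ribosylated adducts.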

[1] = Pharmacokinetics studies in CD-1 mice; type: in vivo, mouse
Δarr M. abscessus = assay: MIC assay in 96-well plate format, arr-deleted strain; type: cell-based, Mycobacterium abscessus; conditions: isogenic arr-deleted M. abscessus ATCC 19977; 90 % growth inhibition

Structure (SMILES)	fraction unbound (in vitro)	MIC (M. abscessus ATCC 19977)	ADP-ribosylation upon incubation with Arr Mab and NAD+ (Arr Mab)	ADP-ribosylation upon incubation with Arr Mab and NAD+ (Arr Mab; listed as Rifabutin)	V d ([1]; CD-1 mice, single dose 10 mg/kg)	fAUC/MIC ([1]; based on p.o. doses of 10 mg kg^−1)	half-life ([1]; female, CD-1, mouse, plasma, 10 mg/kg)	Δarr Mab MIC (Δarr M. abscessus)
CO[C@H]1/C=C/O[C@@]2(C)Oc3c(C)c(O)c4c(c3C2=O)C2=NC3(CCN(CC(C)C)CC3)NC2=C(NC(=O)/C(C)=C\C=C\[C@H](C)[C@H](O)[C@@H](C)[C@@H](O)[C@@H](C)[C@H](OC(C)=O)[C@@H]1C)C4=O [rifabutin]	0.0376	1.15 µM (≈ 0.974 µg/mL)	completely converted	fully converted	3.51 L/kg	0.22	4 h	0.031 µM
CO[C@H]1/C=C/O[C@@]2(C)Oc3c(C)c(O)c4c(O)c(c(/C=N/N5CCN(C)CC5)c(O)c4c3C2=O)NC(=O)/C(C)=C\C=C\[C@H](C)[C@H](O)[C@@H](C)[C@@H](O)[C@@H](C)[C@H](OC(C)=O)[C@@H]1C [rifampicin]	–	5.3 µM (≈ 4.36 µg/mL)	completely converted	–	–	–	–	0.26 µM
CC[C@H]1OC(=O)[C@H](C)[C@@H](O[C@H]2C[C@@](C)(OC)[C@@H](O)[C@H](C)O2)[C@H](C)[C@@H](O[C@@H]2O[C@H](C)C[C@H](N(C)C)[C@H]2O)[C@](C)(OC)C[C@@H](C)C(=O)[C@H](C)[C@@H](O)[C@]1(C)O [clarithromycin]	–	1.45 µM (≈ 1.08 µg/mL)	–	–	–	–	–	1.8 µM
